Laboratory results as given in ChEMBL document CHEMBL3526002, “Tissue distribution and identification of radioactivity components at elimination phase after oral administration of [¹⁴C]CS-1036, an α-amylase inhibitor, to rats” (Drug Metab Dispos, 2013).

What was measured:
Conditions in all cases: in vivo; call rule not given here
[1] = system: Heart; assay: Drug uptake in albino F344/DuCrlCrlj rat heart at 5 mg/kg, po after 1 hr by liquid scintillation counting; assay type: ADME, organism-based; set-up: dose 5 mg/kg, dosed compound name [14C]CS-1036, route oral
[2] = Drug uptake in albino F344/DuCrlCrlj rat mandibular gland at 5 mg/kg, po after 1 hr by liquid scintillation counting; assay type: ADME, organism-based; set-up: dose 5 mg/kg, dosed compound name [14C]CS-1036, route oral
[3] = system: Large intestine; assay: Drug uptake in albino F344/DuCrlCrlj rat large intestine at 5 mg/kg, po after 1 hr by liquid scintillation counting; assay type: ADME, organism-based; set-up: dose 5 mg/kg, dosed compound name [14C]CS-1036, route oral
[4] = system: Adrenal gland; assay: Drug uptake in albino F344/DuCrlCrlj rat adrenal gland assessed as ng equivalent of CS-1036 at 5 mg/kg, po after 168 hrs by liquid scintillation counting; assay type: ADME, organism-based; set-up: dose 5 mg/kg, dosed compound name [14C]CS-1036, route oral
[5] = Drug uptake in albino F344/DuCrlCrlj rat trachea at 5 mg/kg, po after 1 hr by liquid scintillation counting; assay type: ADME, organism-based; set-up: dose 5 mg/kg, dosed compound name [14C]CS-1036, route oral
[6] = Drug uptake in albino F344/DuCrlCrlj rat brown fat at 5 mg/kg, po after 336 hrs by liquid scintillation counting; assay type: ADME, organism-based, Brown adipose tissue; set-up: dose 5 mg/kg, dosed compound name [14C]CS-1036, route oral
[7] = Drug uptake in albino F344/DuCrlCrlj rat trachea assessed as ng equivalent of CS-1036 at 5 mg/kg, po after 4 hrs by liquid scintillation counting; assay type: ADME, organism-based; set-up: dose 5 mg/kg, dosed compound name [14C]CS-1036, route oral
[8] = system: Harderian gland; assay: Drug uptake in albino F344/DuCrlCrlj rat harderian gland assessed as ng equivalent of CS-1036 at 5 mg/kg, po after 24 hrs by liquid scintillation counting; assay type: ADME, organism-based; set-up: dose 5 mg/kg, dosed compound name [14C]CS-1036, route oral
[9] = system: Harderian gland; assay: Drug uptake in albino F344/DuCrlCrlj rat harderian gland at 5 mg/kg, po after 1 hr by liquid scintillation counting; assay type: ADME, organism-based; set-up: dose 5 mg/kg, dosed compound name [14C]CS-1036, route oral
[10] = system: Liver; assay: Drug uptake in albino F344/DuCrlCrlj rat liver assessed as ng equivalent of CS-1036 at 5 mg/kg, po after 168 hrs by liquid scintillation counting; assay type: ADME, organism-based; set-up: dose 5 mg/kg, dosed compound name [14C]CS-1036, route oral
[11] = Drug uptake in albino F344/DuCrlCrlj rat bone marrow at 5 mg/kg, po after 1 hr by liquid scintillation counting; assay type: ADME, organism-based; set-up: dose 5 mg/kg, dosed compound name [14C]CS-1036, route oral
[12] = system: Cerebellum; assay: Drug uptake in albino F344/DuCrlCrlj rat cerebellum assessed as ng equivalent of CS-1036 at 5 mg/kg, po after 8 hrs by liquid scintillation counting; assay type: ADME, organism-based; set-up: dose 5 mg/kg, dosed compound name [14C]CS-1036, route oral
[13] = system: Plasma; assay: Drug uptake in albino F344/DuCrlCrlj rat plasma at 10 mg/kg, po after 8 to 72 hrs by liquid scintillation counting; assay type: ADME, organism-based; set-up: dose 10 mg/kg, dosed compound name [14C]CS-1036, route oral
[14] = system: Kidney; assay: Drug uptake in albino F344/DuCrlCrlj rat kidney assessed as ng equivalent of CS-1036 at 5 mg/kg, po after 4 hrs by liquid scintillation counting; assay type: ADME, organism-based; set-up: dose 5 mg/kg, dosed compound name [14C]CS-1036, route oral
[15] = system: Large intestine; assay: Drug uptake in albino F344/DuCrlCrlj rat large intestine assessed as ng equivalent of CS-1036 at 5 mg/kg, po after 336 hrs by liquid scintillation counting; assay type: ADME, organism-based; set-up: dose 5 mg/kg, dosed compound name [14C]CS-1036, route oral
[16] = system: Kidney; assay: Drug uptake in albino F344/DuCrlCrlj rat kidney at 5 mg/kg, po after 24 hrs by liquid scintillation counting; assay type: ADME, organism-based; set-up: dose 5 mg/kg, dosed compound name [14C]CS-1036, route oral
[17] = Drug uptake in albino F344/DuCrlCrlj rat mandibular gland assessed as ng equivalent of CS-1036 at 5 mg/kg, po after 8 hrs by liquid scintillation counting; assay type: ADME, organism-based; set-up: dose 5 mg/kg, dosed compound name [14C]CS-1036, route oral
[18] = system: Heart; assay: Drug uptake in albino F344/DuCrlCrlj rat heart assessed as ng equivalent of CS-1036 at 5 mg/kg, po after 8 hrs by liquid scintillation counting; assay type: ADME, organism-based; set-up: dose 5 mg/kg, dosed compound name [14C]CS-1036, route oral
[19] = Drug uptake in albino F344/DuCrlCrlj rat testis at 5 mg/kg, po after 4 hrs by liquid scintillation counting; assay type: ADME, organism-based; set-up: dose 5 mg/kg, dosed compound name [14C]CS-1036, route oral
[20] = system: Heart; assay: Drug uptake in albino F344/DuCrlCrlj rat heart assessed as ng equivalent of CS-1036 at 5 mg/kg, po after 336 hrs by liquid scintillation counting; assay type: ADME, organism-based; set-up: dose 5 mg/kg, dosed compound name [14C]CS-1036, route oral
[21] = Drug uptake in albino F344/DuCrlCrlj rat thyroid gland assessed as ng equivalent of CS-1036 at 5 mg/kg, po after 8 hrs by liquid scintillation counting; assay type: ADME, organism-based; set-up: dose 5 mg/kg, dosed compound name [14C]CS-1036, route oral
[22] = Drug uptake in albino F344/DuCrlCrlj rat testis assessed as ng equivalent of CS-1036 at 5 mg/kg, po after 8 hrs by liquid scintillation counting; assay type: ADME, organism-based; set-up: dose 5 mg/kg, dosed compound name [14C]CS-1036, route oral
[23] = system: Pancreas; assay: Drug uptake in albino F344/DuCrlCrlj rat pancreas assessed as ng equivalent of CS-1036 at 5 mg/kg, po after 4 hrs by liquid scintillation counting; assay type: ADME, organism-based; set-up: dose 5 mg/kg, dosed compound name [14C]CS-1036, route oral
[24] = system: Cerebrum; assay: Drug uptake in albino F344/DuCrlCrlj rat cerebrum assessed as ng equivalent of CS-1036 at 5 mg/kg, po after 8 hrs by liquid scintillation counting; assay type: ADME, organism-based; set-up: dose 5 mg/kg, dosed compound name [14C]CS-1036, route oral
Method in brief: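 Single oral [14C]CS-1036 at 5 mg/kg was given to male rats (159–167 g; n = 3). Cerebrum was collected after aortic bleeding at 1, 4, 8, 24, 72, 168 or 336 h, weighed, and homogenized in 2 volumes of saline. A 0.5 ml aliquot was solubilized in Soluene-350 and counted by LSC with external-standard correction. Results are in ng equivalent/g tissue from specific activity and sample weight.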

[25] = Drug uptake in albino F344/DuCrlCrlj rat epididymis assessed as ng equivalent of CS-1036 at 5 mg/kg, po after 8 hrs by liquid scintillation counting; assay type: ADME, organism-based; set-up: dose 5 mg/kg, dosed compound name [14C]CS-1036, route oral
[26] = Drug uptake in albino F344/DuCrlCrlj rat eyeball at 5 mg/kg, po after 24 hrs by liquid scintillation counting; assay type: ADME, organism-based; set-up: dose 5 mg/kg, dosed compound name [14C]CS-1036, route oral
[27] = Drug uptake in albino F344/DuCrlCrlj rat epididymis assessed as ng equivalent of CS-1036 at 5 mg/kg, po after 168 hrs by liquid scintillation counting; assay type: ADME, organism-based; set-up: dose 5 mg/kg, dosed compound name [14C]CS-1036, route oral
[28] = system: Adrenal gland; assay: Drug uptake in albino F344/DuCrlCrlj rat adrenal gland at 5 mg/kg, po after 24 hrs by liquid scintillation counting; assay type: ADME, organism-based; set-up: dose 5 mg/kg, dosed compound name [14C]CS-1036, route oral
[29] = system: Kidney; assay: Drug uptake in albino F344/DuCrlCrlj rat kidney at 5 mg/kg, po after 168 hrs by liquid scintillation counting; assay type: ADME, organism-based; set-up: dose 5 mg/kg, dosed compound name [14C]CS-1036, route oral
[30] = system: Blood; assay: Drug uptake in albino F344/DuCrlCrlj rat blood at 5 mg/kg, po after 4 hrs by liquid scintillation counting; assay type: ADME, organism-based; set-up: dose 5 mg/kg, dosed compound name [14C]CS-1036, route oral
Method in brief: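 Male F344/DuCrlCrlj rats (159–167 g; n = 3 per time point) received a single oral dose of [14C]CS-1036 at 5 mg/kg. Blood was taken from the abdominal aorta at 1, 4, 8, 24, 72, 168 and 336 h. Radioactivity was counted by LSC with external-standard efficiency correction. Results were converted to ng equivalent of CS-1036/ml using specific activity and sample volume, and reported as mean + S.D.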

[31] = Drug uptake in albino F344/DuCrlCrlj rat fat assessed as ng equivalent of CS-1036 at 5 mg/kg, po after 336 hrs by liquid scintillation counting; assay type: ADME, organism-based, Adipose tissue; set-up: dose 5 mg/kg, dosed compound name [14C]CS-1036, route oral
Method in brief: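 Male F344/DuCrlCrlj rats (bought at 7 weeks, acclimatized 5–6 days; 159–167 g; n = 3 per time point) received a single oral dose of [14C]CS-1036 at 5 mg/kg. White adipose tissue was collected after abdominal aortic bleeding at 1, 4, 8, 24, 72, 168 or 336 h. Samples were counted by LSC with external-standard efficiency correction. Results were converted to ng equivalents per g from specific activity and sample weight.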

[32] = system: Pancreas; assay: Drug uptake in albino F344/DuCrlCrlj rat pancreas assessed as ng equivalent of CS-1036 at 5 mg/kg, po after 8 hrs by liquid scintillation counting; assay type: ADME, organism-based; set-up: dose 5 mg/kg, dosed compound name [14C]CS-1036, route oral

## C[C@H]1O[C@@H](O[C@H]2[C@H](O)[C@@H](O)[C@@H](O[14C@H]3[14C@H](O)[14CH2]N[14C@@H]3[14CH2]O)O[C@@H]2CO)[C@H](O)[C@@H](O)[C@@H]1O
[1]
  Radiolabel recovery: 27.9 ngequiv/g
[2]
  Radiolabel recovery: 43.4 ngequiv/g
[3]
  Radiolabel recovery: 1070 ngequiv/g
[4]
  Radiolabel recovery: 93 ngequiv/g
[5]
  Radiolabel recovery: 41.1 ngequiv/g
[6]
  Radiolabel recovery: 54.3 ngequiv/g
[7]
  Radiolabel recovery: 10.4 ngequiv/g
[8]
  Radiolabel recovery: 88 ngequiv/g
[9]
  Radiolabel recovery: 30.2 ngequiv/g
[10]
  Radiolabel recovery: 9.1 ngequiv/g
[11]
  Radiolabel recovery: 34.9 ngequiv/g
[12]
  Radiolabel recovery: 1.18 ngequiv/g
[13]
  Drug uptake: Active
[14]
  Radiolabel recovery: 173 ngequiv/g
[15]
  Radiolabel recovery: 6.02 ngequiv/g
[16]
  Radiolabel recovery: 137 ngequiv/g
[17]
  Radiolabel recovery: 24 ngequiv/g
[18]
  Radiolabel recovery: 8.3 ngequiv/g
[19]
  Radiolabel recovery: 22.3 ngequiv/g
[20]
  Radiolabel recovery: 3.63 ngequiv/g
[21]
  Radiolabel recovery: 57.2 ngequiv/g
[22]
  Radiolabel recovery: 24.1 ngequiv/g
[23]
  Radiolabel recovery: 52 ngequiv/g
[24]
  Radiolabel recovery: 1.44 ngequiv/g
[25]
  Radiolabel recovery: 37.8 ngequiv/g
[26]
  Radiolabel recovery: 17.4 ngequiv/g
[27]
  Radiolabel recovery: 8.2 ngequiv/g
[28]
  Radiolabel recovery: 81.8 ngequiv/g
[29]
  Radiolabel recovery: 27 ngequiv/g
[30]
  Radiolabel recovery: 44.3 ngequiv/ml
[31]
  Radiolabel recovery: 63 ngequiv/g
[32]
  Radiolabel recovery: 71 ngequiv/g
